Data: ChEMBL document CHEMBL1156371, “New polyoxygenated briarane diterpenoids, briaexcavatolides O-R, from the gorgonian Briareum excavatum” (2001)
≈ marks a conversion by molar mass, not a printed value. Calls of active or inactive are those of the source. The calls are words filed in the database; no cut-off is given here.

Tests used:
Assay type in all cases: functional
P388 = test: Cytotoxicity against mouse P388 cells by MTT assay
In short: (§1)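 Colorimetric read-out using a modified MTT [3-(4,5-dimethylthiazol-2-yl)-2,5-diphenyltetrazolium bromide] method, following previously described procedures.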

A549 = test: Cytotoxicity against human A549 cells by MTT assay; in short: as §1
HT-29 = test: Cytotoxicity against human HT-29 cells by MTT assay; in short: as §1
[1] = read-out: ED50 (the source's name)

Structure (SMILES)	EC50 (P388; [1]) [µg/mL]	EC50 (A549; [1]) [µg/mL]	EC50 (HT-29; [1]) [µg/mL]	Activity (P388)	Activity (A549)	Activity (HT-29)
CCCC(=O)O[C@@H]1/C(C)=C\[C@@H]2OC(=O)[C@@]3(C)O[C@]23[C@@H](OC(C)=O)[C@H]2[C@@H](C)[C@@H](O)C[C@H](OC(C)=O)[C@]2(C)[C@@H](OC(C)=O)[C@H]1O [BRIAEXCAVATOLIDE P]	0.9 (≈ 1.47 µM)	4.8 (≈ 7.86 µM)	3.1 (≈ 5.08 µM)	–	–	–
CCCCCCCC(=O)O[C@H]1C[C@H](OC(C)=O)[C@@]2(C)[C@H]([C@H]1C)[C@H](OC(C)=O)[C@]13O[C@]1(C)C(=O)O[C@H]3/C=C(/C)C[C@H](OC(=O)CCC)[C@@H]2OC(C)=O	–	–	–	inactive	inactive	inactive
CCCC(=O)O[C@@H]1/C(C)=C\[C@@H]2OC(=O)[C@@]3(C)O[C@]23[C@@H](OC(C)=O)[C@H]2[C@@H](C)[C@@H](O)C[C@H](OC(C)=O)[C@]2(C)[C@@H](O)[C@H]1OC(C)=O	–	–	–	inactive	inactive	inactive
CCCC(=O)O[C@@H]1/C(C)=C\[C@@H]2OC(=O)[C@@]3(C)O[C@]23[C@@H](OC(C)=O)[C@H]2[C@@H](C)[C@@H](OC(C)=O)C[C@H](OC(C)=O)[C@]2(C)[C@@H](OC(C)=O)[C@H]1O	–	–	–	inactive	inactive	inactive
